High-throughput results (PubChem BioAssay)
Compounds with a hit are over-represented: about 1.5% of the library has one in this group of screens.
CSN inh: inhibitors of CSN-mediated cullin deneddylation, primary screen, biochemical, fluorescence polarization, uHTS | 360,000 tested, 0.38% active | Purified CSN, SCF-Nedd8-OG deneddylation | inhibition, % at 12.5 µM | COP9 signalosome complex subunit 5 (Homo sapiens), Q92905;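 active = pattern-corrected inhibition above about 35%, with an unprinted fluorescence ratio check between 0.5 and 1.5, limit read from the data, passing the limit was not always enough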;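 also: 0% = enzyme with substrate and 100% = substrate without enzyme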
Target sequence (Q92905 whole entry, looked up, one chain of several): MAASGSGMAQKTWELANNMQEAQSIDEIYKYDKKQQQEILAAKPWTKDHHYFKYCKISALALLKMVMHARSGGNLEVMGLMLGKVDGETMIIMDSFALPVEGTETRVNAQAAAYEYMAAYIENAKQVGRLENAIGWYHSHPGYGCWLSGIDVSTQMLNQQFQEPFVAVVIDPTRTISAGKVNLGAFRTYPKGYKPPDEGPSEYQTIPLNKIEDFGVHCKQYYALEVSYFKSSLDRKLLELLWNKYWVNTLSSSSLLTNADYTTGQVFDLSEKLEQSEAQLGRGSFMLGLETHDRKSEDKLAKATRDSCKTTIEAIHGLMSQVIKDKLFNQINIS
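Assay system: HEK293T-derived human Csn5 enzyme; quantity: 0.24 nM enzyme; medium: Tris/NaCl/DTT buffer, pH 7.5; also added: substrate SCFSkp2-Nedd8OG, 10 nM; doses: 12.5 µM compound; schedule: 90 min reaction at room temperature; signal: FP; read-out: % inhibition of substrate cleavage by Csn5; benchmarks: substrate-only high control, full reaction low control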
HNF4A DNA FP: change in binding of human HNF4A to DNA, primary screen, biochemical, fluorescence polarization, FITC-DNA; Hepatocyte nuclear factor 4-alpha (Homo sapiens), P41235; 1 h; activity change, % at 10 µM; 360,000 tested, 0.3% active; in the data active = activity change above about 30%, passing the limit was not always enough
NR1D1 modulator: modulators of Rev-erb alpha DNA binding, primary screen, biochemical, FITC-DNA, fluorescence polarization, uHTS; 370,000 tested, 0.79% active; Rev-erbα–FITC-DNA binding, 90 min; AID 1259318, 2017; activity, % at 10 µM; Nuclear receptor subfamily 1 group D member 1 (Homo sapiens), P20393;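 active = activity above about 14%, limit read from the data; passing the limit was not always enough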;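 also: 0% = DMSO wells with 35 nM protein and 100% = DMSO wells with 750 nM protein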
aDG glyco up: activators of alpha-DG glycosylation, primary screen, uHTS, Pro5-aDG cells, AlphaScreen. AID 624168, 2012. alpha-DG glycosylation AlphaScreen (IIH6); 0% Pro5, 100% B10-LARGE cell signal. 360,000 tested, 0.22% active. activation, % at 10 µM;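 active = activation of at least 8% versus controls, or a plate z-score of at least 8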;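 also: Pro5 are CHO cells carrying HIG-tagged alpha-DG that lacks glycosylation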
The depositor's hits bear a star.

CCOC(=O)CCSc1nc(C)cc(C(F)(F)F)c1C#N was read as CSN inh 37.9*, HNF4A DNA FP 27.9, NR1D1 modulator 3.0 and aDG glyco up -0.1.
O=C1CCC[C@H]2C[C@H](NCc3ccccc3Cl)CC[C@]23CCCN13 was read as NR1D1 modulator 2.4.
Screening O=c1[nH]c(/C=C/c2ccc(Br)cc2)nc2ccccc12 returned CSN inh 0.5, HNF4A DNA FP 2.6, NR1D1 modulator 5.8 and aDG glyco up 0.0.
For S=c1[nH]nc(C2CCCCC2)n1/N=C/c1ccc(Br)s1 the results were CSN inh 4.6, HNF4A DNA FP 34.6*, NR1D1 modulator 5.4 and aDG glyco up -0.1.
`O=C(Nc1ccc(-c2nc3ccccc3s2)cc1)C1=COCCO1` gave CSN inh -9.0, HNF4A DNA FP -0.3, NR1D1 modulator 8.6 and aDG glyco up 0.0.
For COC(=O)C[C@@H]1CC[C@H]2[C@@H](COc3ccc(NS(=O)(=O)c4ccccc4F)cc3C(=O)N2C)O1 the results were NR1D1 modulator -6.9.
Screening O=S1(=O)c2ccc(N3CCN(Cc4ccccc4F)CC3)cc2Oc2ccccc2CN1Cc1cn(Cc2ccc(C(F)(F)F)cc2)nn1 returned NR1D1 modulator 1.5.
For Oc1cc(Br)ccc1C=Nc1ccc(N2CCCCC2)cc1 the results were CSN inh -2.3, HNF4A DNA FP 36.7*, NR1D1 modulator -2.4 and aDG glyco up -0.2.
CC1(C)CC(c2nc(-c3ccc(Cl)cc3)cs2)CCS1 (stereo not drawn) was read as CSN inh 2.5, HNF4A DNA FP 1.4, NR1D1 modulator 3.1 and aDG glyco up -0.1.
CN1CCc2c(sc(NC(=O)c3ccc(S(=O)(=O)N4CCCCCC4)cc3)c2C(N)=O)C1 was read as CSN inh 21.6, HNF4A DNA FP 36.9 and aDG glyco up 32.6*.
O=C(/C=C/Nc1ccccc1)c1ccccc1 was read as CSN inh 0.7, HNF4A DNA FP -0.5, NR1D1 modulator 0.5 and aDG glyco up -0.1.
Screening C=CCN1[C@H](C#N)[C@@H](c2ccc(C#Cc3cccc(OC)c3)cc2)[C@H]1CO returned NR1D1 modulator -1.6.
For O=S(=O)(c1cc2ccccc2s1)n1c(CN2CCOCC2)nc2ccccc21 the results were NR1D1 modulator -1.5.
Screening Cc1c(C)n2c(SCC(=O)Nc3ccc4c(c3)OCCO4)nnc2[nH]c1=O returned CSN inh 3.3, HNF4A DNA FP -0.5, NR1D1 modulator -4.4 and aDG glyco up -0.3.
Screening CN1CCN(C(=O)c2cnc(Cc3c[nH]c4ccccc34)c(I)c2)CC1 returned CSN inh 61.8*, HNF4A DNA FP 7.0, NR1D1 modulator -3.2 and aDG glyco up -0.3.
For COc1ccc(-n2c(C)cc(/C=C3\SC(=S)N(Cc4ccco4)C3=O)c2C)cc1 the results were CSN inh 29.6, HNF4A DNA FP 54.3*, NR1D1 modulator 7.5 and aDG glyco up -0.3.
For C=CCc1ccc(OCC(O)CN2CCCCC2)c(OC)c1 (stereo not drawn) the results were CSN inh 1.1, HNF4A DNA FP 50.3*, NR1D1 modulator -0.6 and aDG glyco up 0.4.
Screening Cc1ccc(NC(=O)CSc2nnc(CNC(=O)c3ccco3)n2C)cc1C returned CSN inh 43.3*, HNF4A DNA FP -1.9, NR1D1 modulator -0.3 and aDG glyco up 0.3.
Screening Cc1c(C)n2c(SCC(=O)NCc3ccc4c(c3)OCO4)nnc2[nH]c1=O returned CSN inh 51.6*, HNF4A DNA FP 0.4, NR1D1 modulator -0.5 and aDG glyco up 0.6.
For COc1ccc(C(C(=O)N(C)C2CCCC2)N(Cc2ccc(F)cc2)C(=O)c2csc(N3CCOCC3)n2)cc1OC (stereo not drawn) the results were NR1D1 modulator -3.4.
Screening CCn1cc(C(=O)NCCCN2CCCC(C)C2)c(=O)c2cc(S(=O)(=O)N3CCc4ccccc4C3)ccc21 (stereo not drawn) returned CSN inh 2.2, HNF4A DNA FP 1.6, NR1D1 modulator -2.1 and aDG glyco up 5.9.
Cc1sc(-n2c(C)cc(/C=C3\SC(=S)NC3=O)c2C)c(C#N)c1C was read as CSN inh 34.8, HNF4A DNA FP 66.9*, NR1D1 modulator 5.9 and aDG glyco up 0.1.
For Cc1ccc(C)c2nc3sc(C(=O)N4CCCc5ccccc54)c(N)c3cc12 the results were CSN inh 5.0, HNF4A DNA FP 55.8*, NR1D1 modulator 1.2 and aDG glyco up 0.3.
For CCc1ccc(C2=NN(S(C)(=O)=O)C(c3cccs3)C2)cc1 (stereo not drawn) the results were CSN inh 1.5, HNF4A DNA FP 91.6*, NR1D1 modulator 0.2 and aDG glyco up 0.0.
`Cc1ccc(C)n1-c1sc2c(c1C(=O)O)CCCC2` gave CSN inh 38.7*, HNF4A DNA FP -42.2, NR1D1 modulator -15.8 and aDG glyco up -0.3.
CCNC(=S)N1CCNC(=O)C1CC(=O)OC (stereo not drawn) was read as CSN inh 80.7*, HNF4A DNA FP 2.1, NR1D1 modulator 1.8 and aDG glyco up 0.0.
`CC(=O)Nc1ccc(OCC(O)Cn2cnc3ccccc32)cc1` (stereo not drawn) gave CSN inh -3.1, HNF4A DNA FP 2.3, NR1D1 modulator -2.9 and aDG glyco up -0.1.
Screening Cc1ccc2nc(-c3ccccn3)c(Nc3ccccc3C)n2c1 returned CSN inh -1.6, HNF4A DNA FP 38.6*, NR1D1 modulator -4.1 and aDG glyco up 1.7.
Screening C#CCNC(=O)C[C@H]1C[C@@]2(C(=O)OC)C(=C[C@H](C3CCCC3)O[C@@H]2C)N(CCc2ccc(OC)c(OC)c2)C1=O returned NR1D1 modulator 1.6.
For Cc1nnc(-c2cccc(Br)c2)c2cn(-c3ccc(Br)cc3)nc12 the results were CSN inh 90.8, HNF4A DNA FP 63.3*, NR1D1 modulator -0.1 and aDG glyco up -0.2.
Cn1c(=N)n(CC(=O)c2ccc(Cl)c(Cl)c2)c2ccccc21 was read as CSN inh -0.6, HNF4A DNA FP -0.5, NR1D1 modulator -2.1 and aDG glyco up 7.4*.
`Cc1ccc(C(=O)NC(=S)NNC(=O)COc2ccccc2C)cc1` gave CSN inh -8.4, HNF4A DNA FP 26.7*, NR1D1 modulator -7.3 and aDG glyco up 0.2.
Screening O=c1c2c(-c3ccco3)csc2nc(SCc2cn3cccnc3n2)n1-c1ccccc1 returned CSN inh 46.3*, HNF4A DNA FP -7.3, NR1D1 modulator -11.3 and aDG glyco up -0.4.
`CCOC(=O)CSc1nnc(CSc2nc3sc4c(c3c(=O)[nH]2)CCCC4)n1-c1ccccc1` gave CSN inh -9.6, HNF4A DNA FP 34.0*, NR1D1 modulator 0.0 and aDG glyco up 0.0.
Screening CC(=O)c1c(C)[nH]c(C(=O)OCc2cccc(C)c2)c1C returned CSN inh 3.5, HNF4A DNA FP -4.7, NR1D1 modulator -2.7 and aDG glyco up 1.7.
